Measurements reported in ChEMBL document CHEMBL3804789, “5-Ene-4-thiazolidinones induce apoptosis in mammalian leukemia cells” (Eur J Med Chem, 2016).

What was measured:
Type in all cases: functional, cell-based
[1] = Antiproliferative activity against human HL60 cells after 72 hrs by MTT assay; conditions: HL-60, 72 h
Summary of the method: (§1)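 MTT viability after 72 h continuous exposure. Cells seeded 24 h beforehand at 2,000/well (adherent) or 10,000/well (suspension), then given 0, 0.01, 0.1, 0.5, 1.0 or 10.0 μM compound diluted from 10 mM DMSO stock into RPMI or DMEM with 10% FBS, 37°C, 5% CO2. IC50 taken as concentration killing 50% of cells versus untreated culture.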

[2] = Antiproliferative activity against human SKOV3 cells after 72 hrs by MTT assay; conditions: SK-OV-3, 72 h; summary of the method: as §1
[3] = Antiproliferative activity against human HL60/ADR cells after 72 hrs by MTT assay; summary of the method: as §1

## O=C1NC(=S)/C(=C/N2N=C(c3ccccc3)CC2c2ccccc2O)S1 (stereo not drawn)
[1]
  IC50: 990 nM
[2]
  IC50: 7870 nM

## CC(=O)Oc1ccc(N2C(=O)/C(=C/N3N=C(c4ccc(Cl)cc4)CC3c3ccc(Cl)cc3)SC2=S)cc1 (stereo not drawn)
[1]
  IC50: > 10000 nM
[2]
  IC50: > 10000 nM

## CN1C(=O)/C(=C/N2N=C(c3ccc4ccccc4c3)CC2c2ccccc2O)SC1=S (stereo not drawn)
[1]
  IC50: > 10000 nM
[2]
  IC50: > 10000 nM

## COc1cccc2c1C(=O)c1c(O)c3c(c(O)c1C2=O)C[C@@](O)(C(=O)CO)C[C@@H]3O[C@H]1C[C@H](N)[C@H](O)[C@H](C)O1 [DOXORUBICIN]
[1]
  IC50: 51 nM
[2]
  IC50: 73 nM
[3]
  IC50: 8800 nM

## O=C1NC(=S)S/C1=C\N1N=C(c2ccc3ccccc3c2)CC1c1ccc(Cl)cc1 (stereo not drawn)
[1]
  IC50: 400 nM
[2]
  IC50: 163 nM

## O=C1NC(=S)S/C1=C\N1N=C(c2ccc(Cl)cc2)CC1c1ccc(Cl)cc1 (stereo not drawn)
[1]
  IC50: > 10000 nM
[2]
  IC50: 9140 nM

## CN1C(=O)/C(=C/N2N=C(c3ccccc3)CC2c2ccccc2O)SC1=S (stereo not drawn)
[1]
  IC50: 2880 nM
[2]
  IC50: 341 nM

## O=C1/C(=C/N2N=C(c3ccc4ccccc4c3)CC2c2ccccc2O)SC(=S)N1c1cccnc1 (stereo not drawn)
[1]
  IC50: 4060 nM
[2]
  IC50: 5590 nM

## CC(=O)Oc1cccc(N2C(=O)/C(=C/N3N=C(c4ccc5ccccc5c4)CC3c3ccc(Cl)cc3)SC2=S)c1 (stereo not drawn)
[1]
  IC50: 1020 nM
[2]
  IC50: 2390 nM

## O=C1/C(=C/N2N=C(c3ccccc3)CC2c2ccccc2O)SC(=S)N1c1cccc(C(F)(F)F)c1 (stereo not drawn)
[1]
  IC50: > 10000 nM
[2]
  IC50: > 10000 nM

## CC(=O)Oc1ccc(N2C(=O)/C(=C/N3N=C(c4ccc5ccccc5c4)CC3c3ccccc3O)SC2=S)cc1 (stereo not drawn)
[1]
  IC50: 500 nM
[2]
  IC50: > 10000 nM
